# Experimental data: ChEMBL document CHEMBL1240299, “C3-symmetric peptide scaffolds are functional mimetics of trimeric CD40L” (Nat Chem Biol, 2005)
# Calls of active or inactive are those of the source. The rule behind the calls is not given here.
# Biological target: Tumor necrosis factor receptor superfamily member 5 (Homo sapiens, UniProt P25942)
# Experiment: Binding affinity to human CD40 by surface plasmon resonance method
# In short: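 Biacore CM5 chip coated by amine coupling with anti-mouse Ig (~10,000 RU), which captured hCD40:mIg. Ligands were dissolved in water at 1 mM and diluted, then injected at several concentrations at 25 °C in HBS-EP (pH 7.4), 30 µl min⁻¹, 5 min association and 5 min dissociation. Regeneration was 50 mM HCl. Control-channel-subtracted sensorgrams were fitted to binding models.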
# Sequence of Tumor necrosis factor receptor superfamily member 5 (P25942 whole entry): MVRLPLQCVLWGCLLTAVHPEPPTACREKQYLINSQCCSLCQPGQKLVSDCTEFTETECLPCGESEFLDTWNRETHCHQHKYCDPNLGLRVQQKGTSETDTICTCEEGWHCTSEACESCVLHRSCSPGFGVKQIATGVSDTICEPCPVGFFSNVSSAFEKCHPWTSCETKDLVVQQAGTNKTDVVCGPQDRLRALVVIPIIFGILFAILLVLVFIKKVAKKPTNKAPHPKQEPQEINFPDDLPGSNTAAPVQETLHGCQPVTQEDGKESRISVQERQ
compound,measurement,value
NCCCC[C@H](N)C(=O)NCC(=O)N[C@@H](Cc1ccc(O)cc1)C(=O)N[C@@H](Cc1ccc(O)cc1)C(=O)NCCCCCC(=O)N[C@@H](CCCCNC(=O)CCCC[C@H]1SC[C@H]2NC(=O)N[C@H]21)C(=O)NCCCCCC(=O)NCCCC[C@@H]1CNC(=O)C[C@H](CCCCNC(=O)CCCCCNC(=O)[C@H](CCCCNC(=O)CCCC[C@H]2SC[C@H]3NC(=O)N[C@H]32)NC(=O)CCCCCNC(=O)[C@H](Cc2ccc(O)cc2)NC(=O)[C@H](Cc2ccc(O)cc2)NC(=O)CNC(=O)[C@@H](N)CCCCN)NC[C@H](CCCCNC(=O)CCCCCNC(=O)[C@H](CCCCNC(=O)CCCC[C@H]2SC[C@H]3NC(=O)N[C@H]32)NC(=O)CCCCCNC(=O)[C@H](Cc2ccc(O)cc2)NC(=O)[C@H](Cc2ccc(O)cc2)NC(=O)CNC(=O)[C@@H](N)CCCCN)NC(=O)C1,Activity,Active
